Screens: PubChem BioAssay, Sanford-Burnham Center for Chemical Genomics
bIAP activator: bovine intestinal alkaline phosphatase activators, primary screen, biochemical, bovine IAP, CDP-star luminescence; purified bovine IAP, 30 min; hits give high values; fold of DMSO-control signal, blank-subtracted; activation factor at 20 µM; 200,000 tested, 0.17% active;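 active means activation factor of 2 or more at 20 µM, a signal rise over negative controls twice the positive control's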
hIAP inh: human IAP inhibitors, primary screen, biochemical, luminescence, uHTS | Intestinal-type alkaline phosphatase (Homo sapiens), P09923 | purified IAP, CDP-Star luminescence, 30 min | inhibition, % at 10 µM | 330,000 tested, 0.12% active | AID 2544, 2010;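 active means inhibition reaching a set limit with compound at 10 µM in the primary screen, cut at about 35% in these data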;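 further: plate controls were DMSO wells with enzyme for no effect and no-enzyme buffer wells for full effect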
Target sequence (P09923 whole entry, looked up): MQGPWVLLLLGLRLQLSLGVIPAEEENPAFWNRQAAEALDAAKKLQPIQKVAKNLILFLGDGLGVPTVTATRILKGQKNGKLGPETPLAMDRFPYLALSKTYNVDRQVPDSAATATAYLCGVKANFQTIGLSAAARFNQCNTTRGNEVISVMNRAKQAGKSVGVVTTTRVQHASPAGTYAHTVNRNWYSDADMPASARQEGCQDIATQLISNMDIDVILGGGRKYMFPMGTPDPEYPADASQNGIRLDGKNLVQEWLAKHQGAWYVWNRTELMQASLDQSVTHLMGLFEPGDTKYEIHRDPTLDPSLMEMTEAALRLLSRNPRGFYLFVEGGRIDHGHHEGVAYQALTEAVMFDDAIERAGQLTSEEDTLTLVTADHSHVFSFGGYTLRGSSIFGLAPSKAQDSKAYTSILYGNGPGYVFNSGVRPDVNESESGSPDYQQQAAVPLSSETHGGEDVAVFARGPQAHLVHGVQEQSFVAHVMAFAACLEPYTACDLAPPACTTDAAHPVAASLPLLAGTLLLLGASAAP
bIAP inhibitor: bovine intestinal alkaline phosphatase inhibitors, primary screen, selectivity assay for TNAP inhibitor project, biochemical, bovine IAP, CDP-star luminescence | purified bovine IAP, 30 min | inhibition, % at 20 µM | 190,000 tested, under 10 active;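 active means over 50% inhibition of intestinal alkaline phosphatase at 20 µM in the single-dose screen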
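Assay system – bovine IAP enzyme · Quantity – bovine IAP at 1/65,000,000 final dilution · Detection – CDP-star luminescence signal · Times – 30 min reaction at room temperature · Also added – CDP-star substrate at 30 µM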
hIAP activ: human IAP activators, primary screen, biochemical, luminescence, uHTS | Intestinal-type alkaline phosphatase (Homo sapiens), P09923 | purified human IAP, CDP-Star luminescence, 30 min; hits give high values; 1 = vehicle-only enzyme, 0 = enzyme-free background | activation factor at 10 µM | 330,000 tested, 0.16% active | AID 2524, 2010;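 active means activation factor of the enzyme at least 2-fold when tested at 20 µM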
mIAP activ: activators of mouse IAP, primary screen, biochemical, luminescence, uHTS; intestinal alkaline phosphatase [Mus musculus]; muIAP, CDP-Star luminescence, 30 min; hits give high values; 1 = vehicle-only enzyme signal, 0 = enzyme-free wells; activation factor at 10 µM; 330,000 tested, 0.24% active; AID 2805, 2010;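 active means activation factor of at least 2 at 20 µM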
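System: mouse IAP enzyme. Reagent: CDP-Star chemiluminescent phosphatase substrate. Benchmarks: DMSO wells, no-enzyme wells. Times: 30 min enzyme-substrate-compound incubation at room temperature. Detection: luminescence from enzymatic CDP-Star hydrolysis. Doses: test compounds delivered from DMSO solution.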
mIAP block: inhibitors of mouse IAP, primary screen, biochemical, luminescence, uHTS; intestinal alkaline phosphatase [Mus musculus]; purified mouse IAP, CDP-Star luminescence, 30 min; inhibition, % at 10 µM; 330,000 tested, 0.2% active; AID 2806, 2010;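 active means inhibition of at least 40% at 10 µM in the primary screen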;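 further: plate controls were DMSO with enzyme for no effect and no enzyme wells for full effect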
hIAP act confirm: human IAP activators, confirmation, biochemical, luminescence, single concentration, uHTS hits; shares compounds with hIAP activ; purified IAP, CDP-Star luminescence, 30 min; hits give low values; activation (%Activity, negative = activation), % at 8.3 µM; 880 tested, 10% active; AID 434926, 2010;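 active means at least twofold enzyme activation in any of six single-dose repeats, which the averaged readout prints as negative percent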
An asterisk follows results filed as active; i = inactive; · = not tested or not shown. Sampled rows, rich in hits. Any-hit rate of the full collection: about 0.77%.

SMILES | bIAP activator | hIAP inh | bIAP inhibitor | hIAP activ | mIAP activ | mIAP block | hIAP act confirm
O=C(NCCCCNC(=O)c1ccccc1F)c1ccccc1F | · | 37* | · | 0.63 | 0.91 | 9 | 17
COc1ccc(C(=O)Oc2c(OC)cc(C(=S)N3CCOCC3)cc2OC)cc1OC | · | -7 | · | 1.1 | 1 | -1 | ·
O=C(NC1CCCC1)c1ccc2c(c1)N(Cc1ccc(F)cc1)CCS2 | · | 39* | · | 0.61 | 1.1 | -14 | -67
CC(=O)NC(CC(=O)N1CCCC1)c1ccccc1 (stereo not drawn) | · | -36 | · | 1.4 | 1.1 | -7 | ·
CCOc1ccc(C2NC(=O)C(C#N)=C(S)N2c2ccc(C)cc2)cc1OC (stereo not drawn) | 0.9 | -103 | 7 | 2* | 0.86 | 14 | -77
CCCCN1/C(=C/c2ccc3ccccc3[n+]2CC)Sc2ccccc21 | 0.6 | 18 | 40 | 0.82 | 0.92 | 8 | ·
CCN(CC(=O)Nc1c(F)cccc1F)C(=O)c1ccc(C)c(S(=O)(=O)N2CCCCC2)c1 | · | -5 | · | 1.1 | 0.88 | 12 | ·
COc1ccc(CC(NC(C)=O)C(=O)NC2CCN(C(=O)NCc3ccccc3)CC2)cc1 (stereo not drawn) | 1 | 36* | -2 | 0.64 | 0.91 | 9 | -49
C#CCN1C=C(C(=O)OCC)C(C)N(Cc2ccccc2I)S1(=O)=O (stereo not drawn) | · | · | · | · | 1 | -1 | ·
O=C(c1cccs1)N1CCc2ccccc21 | 0.9 | -119 | 7 | 2.2* | 1.1 | -6 | 4
CCOC(=O)c1c(-c2ccccc2)csc1NC(=O)COc1ccc2c(C)cc(=O)oc2c1 | 0.9 | 44* | 7 | 0.56 | 1.1 | -8 | -19
COc1ccc(OC)c(NC(=O)C2CCN(Cc3cnn(-c4ccccc4)c3-n3cccc3)CC2)c1 | 1.1 | 3 | -14 | 0.97 | 1.1 | -10 | ·
COc1ccc(CN(CCNC(=O)CCCCC(=O)NCCN(Cc2ccc(OC)cc2)C(C)C)C(C)C)cc1 | · | 41* | · | 0.59 | 1.2 | -16 | 18
Cn1nnnc1N=N/C(=N/Nc1ccccc1)c1ccccc1 | · | 46* | · | 0.54 | 0.76 | 24 | 55
Nc1nc(-c2ccccc2)c(N=Nc2cccc3ccccc23)s1 | 1 | 35* | 0 | 0.65 | 0.69 | 30 | 15
COc1ccccc1C(=O)NN=C1CCN(Cc2ccccc2)CC1 | 1 | 8 | -2 | 0.92 | 1 | -1 | ·
CCOCCCNC(=O)CCC(=O)NNc1nc2ccccc2c2nc(-c3ccccc3)nn12 | 0.9 | -109 | 8 | 2.1* | 0.83 | 17 | 48
O=C(CSCc1ccco1)c1ccc(Cl)s1 | 0.9 | 1 | 13 | 0.99 | 0.55 | 45* | ·
CC(C)(C)NC(=O)CSc1nc(N)c(-c2ccccc2)c(=O)[nH]1 | 1 | -12 | 0 | 1.1 | 1 | -1 | ·
O=C(CNC(=O)c1ccc(Oc2ccccc2)cc1)OC1CCCCC1=O (stereo not drawn) | 1 | 1 | -4 | 0.99 | 0.68 | 32 | ·
O=C(CSc1nc(-c2cccs2)cc(C(F)(F)F)n1)NCc1ccccc1 | 0.8 | 37* | 23 | 0.63 | 1 | 0 | 37
Nc1nc(CN2CCN(Cc3ccc4c(c3)OCO4)CC2)nc(Nc2ccccc2)n1 | 1.1 | -102 | -5 | 2* | 1 | -1 | -1
CCc1ccc(S(=O)(=O)/N=C2\C=C(NS(=O)(=O)c3ccccc3)C(=O)c3ccccc32)cc1 | · | 36* | · | 0.64 | 0.87 | 13 | -22
COc1ccc(/C=C/C(=O)c2ccc(C)c([N+](=O)[O-])c2)cc1O | 0.8 | 13 | 24 | 0.87 | 0.82 | 18 | ·
Nc1c(N)c2ccccc2oc1=O | 1 | 0 | 4 | 1 | 1 | -3 | ·
SMILES | bIAP activator | hIAP inh | bIAP inhibitor | hIAP activ | mIAP activ | mIAP block | hIAP act confirm
COc1cc(NC(=O)C(=O)NNC(=O)C2CCCCC2)c(OC)cc1Cl | 0.9 | -18 | 8 | 1.2 | 0.96 | 4 | ·
CC(=O)Nc1ccc(S(=O)(=O)N(C)CC(=O)NNC(=O)Cc2nc3ccccc3n2C)cc1 | · | -130 | · | 2.3* | 1.1 | -6 | -50
O=C1C=C(N2CCOCC2)c2ccccc2C1=O | · | 45* | · | 0.55 | 1 | -4 | 3
O=c1/c(=C\c2ccc(O)cc2)sc2n1C(c1ccccc1)C(c1ccccc1)=NN=2 (stereo not drawn) | 0.7 | 37* | 34 | 0.63 | 0.71 | 29 | -34
CCN(CC(=O)NCc1ccc(Cl)cc1)C(=O)CSCC(=O)Nc1ccc(OC)cc1 | · | -3 | · | 1 | 0.95 | 5 | ·
Cc1ccccc1C(=O)N1CCC(C(=O)OCc2ccccn2)CC1 | · | -19 | · | 1.2 | 1.1 | -6 | ·
Cc1ccc(C(=O)NC(C)c2nc3ccccc3n2CC(=O)Nc2c(C)cc(C)cc2C)cc1 (stereo not drawn) | · | -303 | · | 4* | 2.7* | -168 | -54
Oc1c(N=Nc2ccccc2)sc2ccccc12 | · | 38* | · | 0.62 | 0.68 | 32 | 14
CSCCC(NC(=O)c1ccccc1Cl)C(=O)NNC(=O)c1csc(N2CCOCC2)n1 (stereo not drawn) | · | -81 | · | 1.8 | 1 | -2 | ·
Cc1c(C(=O)NCC(c2ccco2)N(C)C)oc2c(Cl)cccc12 (stereo not drawn) | · | -3 | · | 1 | 0.96 | 4 | ·
COc1cc(/C=C/C(=O)c2ccc(C)c([N+](=O)[O-])c2)cc(OC)c1O | 0.9 | 47* | 14 | 0.53 | 0.61 | 38 | 18
O=C(Cc1ccc(Cl)c(Cl)c1)NNC(=S)NCC1CCCO1 (stereo not drawn) | · | -107 | · | 2.1* | 0.95 | 4 | -98*
CCc1ccc(/C=N/Nc2ncnc3nc[nH]c23)cc1 | · | -167 | · | 2.7* | 0.98 | 2 | 34
CCOc1ccc2oc(C(=O)NNC(=O)c3ccccc3O)c(C)c2c1 | · | -137 | · | 2.4* | 0.78 | 22 | -37
C#CCOCCOCCOCCNc1nc(N2CCN(C(=O)CCCCCCCCCCNC(=O)[C@H](CO)n3cc(CCCCCN)nn3)CC2)nc(N2CCN(C(=O)CCCCCCCCCCNC(=O)[C@H](CCCN=C(N)N)n3cc(C[C@@H](C)CC)nn3)CC2)n1 | · | 2 | · | 0.98 | 1.5 | -52 | ·
Cc1cc(/C=N/NC(N)=S)c(O)c(/C=N/NC(N)=S)c1 | · | -178 | · | 2.8* | 0.81 | 19 | -56
O=C(Nc1ccccc1)Nc1ccccc1Br | 1 | -16 | -2 | 1.2 | 1.5 | -52 | ·
COC(=O)C(N)Cc1ccc(O)c(O)c1 (stereo not drawn) | 0.8 | 21 | 17 | 0.79 | 0.76 | 24 | ·
